≈ marks a conversion by molar mass, not a printed value.
Tests used:
Assay type in all cases: functional
[1] = test system: Mycobacterium tuberculosis; assay: Antimycobacterial activity against multidrug-resistant Mycobacterium tuberculosis 7357/98 after 14 days by micromethod; details: 7357/98, 336 h
Method in brief: (§1)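 MIC by micromethod in Šula semisynthetic medium. Compounds added as DMSO solutions at 1000, 500, 250, 125, 62, 32, 16, 8, 4 and 2 µmol/L. Incubated at 37 °C and read at 14 and 21 days. MIC taken as the lowest concentration that inhibited mycobacterial growth, expressed in µmol/L. INH run as standard. Strains from CNCTC.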

[2] = test system: Mycobacterium tuberculosis; assay: Antimycobacterial activity against multidrug-resistant Mycobacterium tuberculosis 7357/98 after 21 days by micromethod; details: 7357/98, 504 h; method in brief: as §1
[3] = test system: Mycobacterium tuberculosis; assay: Antimycobacterial activity against isoniazid and streptomycin-resistant Mycobacterium tuberculosis 4166/04 after 14 days by micromethod; details: 4166/04, 336 h; method in brief: as §1
[4] = test system: Mycobacterium tuberculosis; assay: Antimycobacterial activity against isoniazid and streptomycin-resistant Mycobacterium tuberculosis 4166/04 after 21 days by micromethod; details: 4166/04, 504 h; method in brief: as §1
[5] = test system: Mycobacterium tuberculosis; assay: Antimycobacterial activity against multidrug-resistant Mycobacterium tuberculosis 4977/03 after 14 days by micromethod; details: 4977/03, 336 h; method in brief: as §1
[6] = test system: Mycobacterium tuberculosis; assay: Antimycobacterial activity against multidrug-resistant Mycobacterium tuberculosis 4977/03 after 21 days by micromethod; details: 4977/03, 504 h; method in brief: as §1
[7] = test system: Mycobacterium tuberculosis; assay: Antimycobacterial activity against multidrug-resistant Mycobacterium tuberculosis 550/04 after 14 days by micromethod; details: 550/04, 336 h; method in brief: as §1
[8] = test system: Mycobacterium tuberculosis; assay: Antimycobacterial activity against multidrug-resistant Mycobacterium tuberculosis 550/04 after 21 days by micromethod; details: 550/04, 504 h; method in brief: as §1

With `NC(=S)c1ccc(CSc2nc3ccccc3o2)cc1` as the compound, how does the MIC [1] read?
The MIC was 32 µM (≈ 9.61 µg/mL).

And the MIC [2]?
The MIC was 32 µM (≈ 9.61 µg/mL).

And the MIC [3]?
The MIC was 8 µM (≈ 2.4 µg/mL).

And the MIC [4]?
The MIC was 16 µM (≈ 4.81 µg/mL).

And the MIC [5]?
Its MIC is 32 µM (≈ 9.61 µg/mL).

And the MIC [6]?
The MIC was 32 µM (≈ 9.61 µg/mL).

What about the MIC [7] of the same compound?
Its MIC is 8 µM (≈ 2.4 µg/mL).

What about the MIC [8] of the same compound?
Its MIC is 16 µM (≈ 4.81 µg/mL).

Which MIC [1] does the source give for `O=[N+]([O-])c1cc(CSc2nc3ccccc3o2)cc([N+](=O)[O-])c1` here?
The MIC was 4 µM (≈ 1.33 µg/mL).

And the MIC [2]?
The MIC was 4 µM (≈ 1.33 µg/mL).

And the MIC [3]?
Its MIC is 2 µM (≈ 0.663 µg/mL).

What about the MIC [4] of the same compound?
Its MIC is 4 µM (≈ 1.33 µg/mL).

And the MIC [5]?
Its MIC is 2 µM (≈ 0.663 µg/mL).

What about the MIC [6] of the same compound?
Its MIC is 2 µM (≈ 0.663 µg/mL).

And the MIC [7]?
The MIC was 2 µM (≈ 0.663 µg/mL).

What about the MIC [8] of the same compound?
Its MIC is 4 µM (≈ 1.33 µg/mL).
